Data as given in ChEMBL document CHEMBL1821594, “Synthesis and anticancer evaluation of novel 2-cyclopropylimidazo[2,1-b][1,3,4]-thiadiazole derivatives” (2011).

Tests used:
SF-295 = assay: Antitumor activity against human SF295 cells after 48 hrs by SRB assay; type: functional; conditions: SF-295, 48 h
Outline: (§1)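 Cells grown in RPMI 1640 with 5% FBS and 2 mM L-glutamine and seeded at 5000–40,000 cells/well according to doubling time. They were preincubated 24 h at 37 °C, 5% CO2, then exposed to DMSO-solubilized compound for 48 h. Adherent cells were fixed with cold TCA (10% final), suspension cells with 16% final. Stained with 0.4% SRB; absorbance at 515 nm. Percent growth calculated against time-zero and control plates.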

SNB-19 = assay: Antitumor activity against human SNB19 cells after 48 hrs by SRB assay; type: functional; conditions: SNB-19, 48 h; outline: as §1
[1] = read-out: LC50 (the source's name)

With Clc1ccc(-c2nc3sc(C4CC4)nn3c2Br)cc1 as the molecule, how does the GI50 (SF-295) read?
Its GI50 is 5.04 µM.

What about the TGI (SF-295) of the same molecule?
The TGI was > 100 µM.

And the CC50 (SF-295; [1])?
The CC50 was > 100 µM.

What about the GI50 (SNB-19) of the same molecule?
The GI50 was 15.6 µM.

And the TGI (SNB-19)?
Its TGI is > 100 µM.

What about the CC50 (SNB-19; [1]) of the same molecule?
The CC50 was > 100 µM.
